Test results as given in PMC6733178 (ACS Omega, 2019).
Values after ≈ are worked out from the molar mass of the structure shown.

Tests used:
[1] = test system: S. aureus ATCC 25923 (Sa); test: MIC, broth microdilution with resazurin; type: cell-based, Staphylococcus aureus; conditions: Staphylococcus aureus, ATCC25923, read-out: MIC Values Sa
In short: (§1)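 CLSI broth microdilution. Strains were grown overnight at 35 °C on TSA or TSA with 5% sheep blood. Colonies were suspended in 0.9% saline to 0.5 McFarland, then diluted 1:100 in Mueller Hinton broth (about 1 × 10^6 CFU/mL). Test compound (2 mg/mL DMSO stock) was serially diluted 1:2 from 50 µg/mL final. Resazurin was added at 8 µg/mL final, and plates were incubated 35 °C for 20–24 h and read visually. MIC is the lowest concentration without the resazurin colour change. Each plate carried untreated, DMSO and antibiotic controls.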

[2] = test system: S. aureus BAA-2312 (Sa12); test: MIC, broth microdilution with resazurin; type: cell-based, Staphylococcus aureus; conditions: Staphylococcus aureus, BAA2312, read-out: MIC Values Sa12
In short: as §1

[3] = test system: S. aureus ATCC 33591 (Sa91); test: MIC, broth microdilution with resazurin; type: cell-based, Staphylococcus aureus; conditions: Staphylococcus aureus, ATCC33591, read-out: MIC Values Sa91
In short: as §1

[4] = test system: S. aureus ATCC 700699 (Sa99); test: MIC, broth microdilution with resazurin; type: cell-based, Staphylococcus aureus; conditions: for MIC: Staphylococcus aureus, ATCC700699, read-out: MIC Values Sa99
In short: as §1

[5] = test system: S. aureus ATCC 33592 (Sa92); test: MIC, broth microdilution with resazurin; type: cell-based, Staphylococcus aureus; conditions: Staphylococcus aureus, ATCC33592, read-out: MIC Values Sa92
In short: as §1

[6] = test system: S. epidermidis 700296 (Se); test: MIC, broth microdilution with resazurin; type: cell-based; conditions: Staphylococcus epidermidis, read-out: MIC Values Se
[7] = test system: A. baumannii ATCC 19606 (Type Strain, AB06); test: MIC, broth microdilution with resazurin; type: cell-based, Acinetobacter baumannii; conditions: Acinetobacter baumannii, ATCC19606, read-out: MIC Ab06
In short: as §1

[8] = test system: A. baumannii ATCC 747 (Ab47); test: MIC, broth microdilution with resazurin; type: cell-based, Acinetobacter baumannii; conditions: Acinetobacter baumannii, ATCC747, read-out: MIC Ab47
In short: as §1

[9] = test system: three strains of A. baumannii; test: MIC summarised in the text over the three A. baumannii strains; type: cell-based, Acinetobacter baumannii
In short: as §1

[10] = test system: tested Gram-positive strains (S. aureus incl. MRSA, S. epidermidis, B. subtilis); test: MIC summarised in the text over the tested Gram-positive strains; type: cell-based

Row | Molecule | MIC [1] [mg/L] | MIC [2] [mg/L] | MIC [3] [mg/L] | MIC [4] [mg/L] | MIC [5] [mg/L] | MIC [6] [mg/L] | MIC [7] [mg/L] | MIC [8] [mg/L] | activity against A. baumannii strains (in words) [9] | activity against the tested strains (in words) [10] | MIC Values Sa99 ([4]; antibiotic-resistant strain, NA = No Activity) | MIC value as low as ([10]; lowest MIC over the tested Gram-positive / MRSA strains) [mg/L]
1 | O=C(O)c1ccc(-n2cc(/C=N/Nc3cccc(Cl)c3)c(-c3cccc(F)c3)n2)cc1 [Compound 8, 4-[4-[(E)-[(3-Chlorophenyl)hydrazono]methyl]-3-(3-fluorophenyl)pyrazol-1-yl]benzoic Acid] | 6.25 (≈ 14.4 µM) | 12.5 (≈ 28.7 µM) | 12.5 (≈ 28.7 µM) | 3.12 (≈ 7.19 µM) | 6.25 (≈ 14.4 µM) | 12.5 (≈ 28.7 µM) | 6.25 (≈ 14.4 µM) | 12.5 (≈ 28.7 µM) | moderate activity |  |  | 
2 | O=C(O)c1ccc(-n2cc(/C=N/Nc3cc(F)ccc3F)c(-c3ccc(F)cc3)n2)cc1 [Compound 28, 4-[4-[(E)-[(2,5-Difluorophenyl)hydrazono]methyl]-3-(4-fluorophenyl)pyrazol-1-yl]benzoic Acid] | 12.5 (≈ 28.6 µM) | 12.5 (≈ 28.6 µM) | 25 (≈ 57.3 µM) | 6.25 (≈ 14.3 µM) | 6.25 (≈ 14.3 µM) | 12.5 (≈ 28.6 µM) |  |  |  | moderate activity |  | 
3 | O=C(O)c1ccc(-n2cc(/C=N/Nc3cc(F)ccc3F)c(-c3cccc(F)c3)n2)cc1 [Compound 11, 4-[4-[(E)-[(2,5-Difluorophenyl)hydrazono]methyl]-3-(3-fluorophenyl)pyrazol-1-yl]benzoic Acid] | 12.5 (≈ 28.6 µM) | 12.5 (≈ 28.6 µM) | 12.5 (≈ 28.6 µM) | 6.25 (≈ 14.3 µM) | 3.12 (≈ 7.16 µM) | 12.5 (≈ 28.6 µM) |  |  |  |  |  | 
4 | O=C(O)c1ccc(-n2cc(/C=N/N(Cc3ccccc3)c3ccccc3)c(-c3cccc(F)c3)n2)cc1 [Compound 6, 4-[4-[(E)-[Benzyl(phenyl)hydrazono]methyl]-3-(3-fluorophenyl)pyrazol-1-yl]benzoic Acid] | 1.56 (≈ 3.18 µM) | 1.56 (≈ 3.18 µM) | 1.56 (≈ 3.18 µM) | 1.56 (≈ 3.18 µM) | 1.56 (≈ 3.18 µM) | 1.56 (≈ 3.18 µM) |  |  |  |  |  | 
5 | O=C(O)c1ccc(-n2cc(/C=N/Nc3c(F)c(F)c(F)c(F)c3F)c(-c3cccc(F)c3)n2)cc1 [Compound 15, 4-[3-(3-Fluorophenyl)-4-[(E)-[(2,3,4,5,6-pentafluorophenyl)hydrazono]methyl]pyrazol-1-yl]benzoic Acid] | 12.5 (≈ 25.5 µM) | 12.5 (≈ 25.5 µM) | 12.5 (≈ 25.5 µM) | 6.25 (≈ 12.7 µM) | 3.12 (≈ 6.37 µM) | 25 (≈ 51 µM) |  |  |  | moderate activity |  | 
6 | O=C(O)c1ccc(-n2cc(/C=N/Nc3ccc([N+](=O)[O-])cc3)c(-c3ccc(F)cc3)n2)cc1 [Compound 31, 4-[3-(4-Fluorophenyl)-4-{(E)-[2-(4-nitrophenyl)hydrazinylidene]methyl}-1H-pyrazol-1-yl]benzoic Acid] |  |  |  |  |  |  |  |  |  | no activity |  | 
7 | O=C(O)c1ccc(N/N=C/c2cn(-c3ccc(C(=O)O)cc3)nc2-c2cccc(F)c2)cc1 [Compound 18, 4-[(2E)-2-[[1-(4-Carboxyphenyl)-3-(3-fluorophenyl)pyrazol-4-yl]methylene]hydrazino]benzoic Acid] |  |  |  |  |  |  |  |  |  | completely ceased the activity |  | 
8 | N#Cc1ccc(N/N=C/c2cn(-c3ccc(C(=O)O)cc3)nc2-c2ccc(F)cc2)cc1 [Compound 30, 4-[4-[(E)-[(4-Cyanophenyl)hydrazono]methyl]-3-(4-fluorophenyl)pyrazol-1-yl]benzoic Acid] | 12.5 (≈ 29.4 µM) |  |  | 6.25 (≈ 14.7 µM) | 12.5 (≈ 29.4 µM) |  | 12.5 (≈ 29.4 µM) | 12.5 (≈ 29.4 µM) |  | moderate activity |  | 
9 | O=C(O)c1ccc(-n2cc(/C=N/Nc3cccc(Br)c3)c(-c3ccc(F)cc3)n2)cc1 [Compound 27, 4-[4-[(E)-[(3-Bromophenyl)hydrazono]methyl]-3-(4-fluorophenyl)pyrazol-1-yl]benzoic Acid] | 12.5 (≈ 26.1 µM) | 12.5 (≈ 26.1 µM) | 12.5 (≈ 26.1 µM) | 6.25 (≈ 13 µM) | 3.12 (≈ 6.52 µM) | 25 (≈ 52.2 µM) | 6.25 (≈ 13 µM) | 25 (≈ 52.2 µM) |  | moderate activity |  | 
10 | O=Cc1cn(-c2ccc(C(=O)O)cc2)nc1-c1cccc(F)c1 [3a, 4-[3-(3-Fluorophenyl)-4-formyl-pyrazol-1-yl]benzoic Acid] |  |  |  |  |  |  |  |  |  |  | did not show any activity | 
11 | O=C(O)c1ccc(-n2cc(/C=N/n3cnnc3)c(-c3cccc(F)c3)n2)cc1 [Compound 19, 4-[3-(3-Fluorophenyl)-4-[(E)-1,2,4-triazol-4-yliminomethyl]pyrazol-1-yl]benzoic Acid] |  |  |  |  |  |  |  |  |  | completely ceased the activity |  | 
12 | O=C(O)c1ccc(-n2cc(/C=N/Nc3ccc(F)cc3)c(-c3ccc(F)cc3)n2)cc1 [Compound 26, 4-[3-(4-Fluorophenyl)-4-[(E)-[(4-fluorophenyl)hydrazono]methyl]pyrazol-1-yl]benzoic Acid] | 12.5 (≈ 29.9 µM) | 25 (≈ 59.8 µM) | 25 (≈ 59.8 µM) | 12.5 (≈ 29.9 µM) | 12.5 (≈ 29.9 µM) | 25 (≈ 59.8 µM) | 12.5 (≈ 29.9 µM) | > 25 |  | moderate activity |  | 
13 | CN(/N=C/c1cn(-c2ccc(C(=O)O)cc2)nc1-c1cccc(F)c1)c1ccccc1 [Compound 4, 4-{3-(3-Fluorophenyl)-4-[(E)-(2-methyl-2-phenylhydrazinylidene)methyl]-1H-pyrazol-1-yl}benzoic Acid] | 12.5 (≈ 30.2 µM) | 25 (≈ 60.3 µM) | 25 (≈ 60.3 µM) | 25 (≈ 60.3 µM) | 12.5 (≈ 30.2 µM) | 12.5 (≈ 30.2 µM) |  |  |  | moderate growth inhibition |  | 
14 | 4-[4-[(2-Benzyl-2-phenyl-hydrazino)methyl]-3-(4-fluorophenyl)pyrazol-1-yl]benzoic Acid [Compound 24] |  |  |  |  |  |  |  |  |  | failed to show any significant activity |  | 
15 | O=C(O)c1ccc(-n2cc(/C=N/Nc3c(F)c(F)cc(F)c3F)c(-c3cccc(F)c3)n2)cc1 [Compound 14, 4-[3-(3-Fluorophenyl)-4-[(E)-[(2,3,5,6-tetrafluorophenyl)hydrazono]methyl]pyrazol-1-yl]benzoic Acid] | 12.5 (≈ 26.5 µM) | 12.5 (≈ 26.5 µM) | 12.5 (≈ 26.5 µM) | 6.25 (≈ 13.2 µM) | 6.25 (≈ 13.2 µM) | 25 (≈ 52.9 µM) |  |  |  | moderate activity |  | 
16 | O=C(O)c1ccc(-n2cc(/C=N/Nc3ccc(C(F)(F)F)cc3)c(-c3cccc(F)c3)n2)cc1 [Compound 16, 4-[3-(3-Fluorophenyl)-4-[(E)-[[4-(trifluoromethyl)phenyl]hydrazono]methyl]pyrazol-1-yl]benzoic Acid] | 12.5 (≈ 26.7 µM) | 12.5 (≈ 26.7 µM) | 6.25 (≈ 13.3 µM) | 6.25 (≈ 13.3 µM) | 6.25 (≈ 13.3 µM) | 12.5 (≈ 26.7 µM) |  |  |  | moderate activity |  | 
17 | O=C(O)c1ccc(-n2cc(/C=N/Nc3cccc(Br)c3)c(-c3cccc(F)c3)n2)cc1 [Compound 9, 4-[4-[(E)-[(3-Bromophenyl)hydrazono]methyl]-3-(3-fluorophenyl)pyrazol-1-yl]benzoic Acid] | 12.5 (≈ 26.1 µM) | 12.5 (≈ 26.1 µM) | 12.5 (≈ 26.1 µM) | 3.12 (≈ 6.52 µM) | 6.25 (≈ 13 µM) | 12.5 (≈ 26.1 µM) | 6.25 (≈ 13 µM) | 12.5 (≈ 26.1 µM) | moderate activity |  |  | 
18 | O=C(O)c1ccc(-n2cc(/C=N/Nc3cccc(Cl)c3F)c(-c3ccc(F)cc3)n2)cc1 [Compound 29, 4-[4-[(E)-[(3-Chloro-2-fluorophenyl)hydrazono]methyl]-3-(4-fluorophenyl)pyrazol-1-yl]benzoic Acid] | 6.25 (≈ 13.8 µM) | 3.12 (≈ 6.9 µM) | 12.5 (≈ 27.6 µM) | 1.56 (≈ 3.44 µM) | 1.56 (≈ 3.44 µM) | 12.5 (≈ 27.6 µM) |  |  |  |  |  | 
19 | O=C(O)c1ccc(-n2cc(/C=N/N(Cc3ccccc3)Cc3ccccc3)c(-c3ccc(F)cc3)n2)cc1 [Compound 25, 4-[4-[(E)-(Dibenzylhydrazono)methyl]-3-(4-fluorophenyl)pyrazol-1-yl]benzoic Acid] |  |  |  | 6.25 (≈ 12.4 µM) | 3.12 (≈ 6.19 µM) |  |  |  |  |  |  | 
20 | O=C(O)c1ccc(-n2cc(/C=N/Nc3cccc(Cl)c3F)c(-c3cccc(F)c3)n2)cc1 [Compound 13, 4-[4-[(E)-[(3-Chloro-2-fluorophenyl)hydrazono]methyl]-3-(3-fluorophenyl)pyrazol-1-yl]benzoic Acid] | 3.12 (≈ 6.9 µM) | 12.5 (≈ 27.6 µM) | 6.25 (≈ 13.8 µM) | 3.12 (≈ 6.9 µM) | 0.78 (≈ 1.72 µM) | 6.25 (≈ 13.8 µM) |  |  |  |  |  | 0.78 (≈ 1.72 µM)
21 | O=C(O)c1ccc(-n2cc(/C=N/Nc3ccccn3)c(-c3cccc(F)c3)n2)cc1 [Compound 20, 4-[3-(3-Fluorophenyl)-4-{(E)-[2-(pyridin-2-yl)hydrazinylidene]methyl}-1H-pyrazol-1-yl]benzoic Acid] |  |  |  |  |  |  |  |  |  | completely ceased the activity |  | 
